Test results published in ChEMBL document CHEMBL5321262, “Antiviral Activity of Cannabidiolic Acid and Its Methyl Ester against SARS-CoV-2” (J Nat Prod, 2023).
Active and inactive are the calls of the source. No cut-off for these calls is given here.

Tests used:
[1] = Cytotoxicity against African green monkey Vero E6 cells measured after 72 hrs by LDH assay; format: toxicity, cell-based, Vero C1008; conditions: chlorocebus sabaeus
Outline: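 Vero E6 seeded at 2 × 10^4 cells/well and held overnight at 37 °C, 5% CO2. Compounds added at final 2.3–300.0 µM (8 two-fold steps) with DMSO fixed at 0.5% v/v. After 72 h, LDH-WST read-out at 490 nm, with % cytotoxicity taken against DMSO control. CC50 from nonlinear dose–response regression.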

SARS-CoV-2 [2] = assay: Antiviral activity against SARS-CoV-2 Italian strain PV10734 infected in African green monkey Vero E6 cells assessed as reduction in virus-induced cytopathic effect preincubated with virus for 1 hr followed by infection with cells and measured after 72 hrs by microscopic analysis; format: functional, organism-based; conditions: Severe acute respiratory syndrome coronavirus 2, time 73.0 hrs
[3] = Stability of compound in African green monkey Vero E6 cell lysates assessed as decarboxylation at 37.5 uM measured upto 30 mins by UHPLC-HRMS analysis; format: ADME, subcellular; conditions: chlorocebus sabaeus, vero c1008, 0.5 h
SARS-CoV-2 [4] = assay: Antiviral activity against SARS-CoV-2 Italian strain PV10734 infected in African green monkey Vero E6 cells assessed as inhibition of virus titers of progeny virus in supernatant at 37.5 uM measured after 72 hrs by CPE assay relative to control; format: functional; conditions: Severe acute respiratory syndrome coronavirus 2, PV10734, Vero C1008
SARS-CoV-2 [5] = assay: Antiviral activity against SARS-CoV-2 Italian strain PV10734 infected in African green monkey Vero E6 cells assessed as reduction in viral replication at 37.5 uM measured at 72 hrs post-infection by qRT-PCR analysis; format: functional, organism-based; conditions: Severe acute respiratory syndrome coronavirus 2
SARS-CoV-2 [6] = assay: Antiviral activity against SARS-CoV-2 Italian strain PV10734 infected in African green monkey Vero E6 cells assessed as reduction in virus-induced cytopathic effect at 37.5 uM preincubated with virus for 1 hr followed by infection with cells and measured after 72 hrs by microscopic analysis; format: functional, organism-based; conditions: Severe acute respiratory syndrome coronavirus 2, time 73.0 hrs
[7] = Stability of compound in cell culture media at 37.5 uM measured upto 30 mins by UHPLC-HRMS analysis; format: physicochemical; conditions: 0.5 h
SARS-CoV-2 [8] = assay: Antiviral activity against SARS-CoV-2 Italian strain PV10734 infected in African green monkey Vero E6 cells assessed as reduction in virus titers of progeny virus in supernatant measured after 72 hrs by CPE assay; format: functional, organism-based; conditions: Severe acute respiratory syndrome coronavirus 2, PV10734, Vero C1008, 72 h
SARS-CoV-2 [9] = assay: Antiviral activity against SARS-CoV-2 Italian strain PV10734 infected in African green monkey Vero E6 cells assessed as inhibition of virus titers of progeny virus in supernatant at 75 uM measured after 72 hrs by CPE assay relative to control; format: functional; conditions: Severe acute respiratory syndrome coronavirus 2, PV10734, Vero C1008
[10] = Stability of compound in African green monkey Vero E6 cell lysates assessed as decarboxylation at 75 uM measured upto 30 mins by UHPLC-HRMS analysis; format: ADME, subcellular; conditions: chlorocebus sabaeus, vero c1008, 0.5 h
SARS-CoV-2 [11] = assay: Antiviral activity against SARS-CoV-2 Italian strain PV10734 infected in African green monkey Vero E6 cells assessed as reduction in viral replication at 75 uM measured at 72 hrs post-infection by qRT-PCR analysis; format: functional, organism-based; conditions: Severe acute respiratory syndrome coronavirus 2
SARS-CoV-2 [12] = assay: Antiviral activity against SARS-CoV-2 Italian strain PV10734 infected in African green monkey Vero E6 cells assessed as reduction in virus-induced cytopathic effect at 75 uM preincubated with virus for 1 hr followed by infection with cells and measured after 72 hrs by microscopic analysis; format: functional, organism-based; conditions: Severe acute respiratory syndrome coronavirus 2, time 73.0 hrs

| SMILES | CC50 at 72 h [1] | Activity (SARS-CoV-2 [2]) | other results |
| --- | --- | --- | --- |
| CCCc1cc(O)c(C/C=C(\C)CCC=C(C)C)c(O)c1 | 58.1 µM | inactive |  |
| C=C(C)[C@@H]1CCC(C)=C[C@H]1c1c(O)cc(CCCCC)c(C(=O)OC)c1O | 52.4 µM |  | Stability [3]: Stable; inhibition at 37.5 µM (SARS-CoV-2 [4]): > 90%; Activity (SARS-CoV-2 [5]): Active; Activity (SARS-CoV-2 [6]): Active; Stability [7]: Stable; IC50 (SARS-CoV-2 [8]): 18.4 µM |
| CCCCCc1cc(O)c2c(c1)OC(C)(CCC=C(C)C)C=C2 (stereo not given) [CANNABICHROMENE] | 59.3 µM | inactive |  |
| C=C(C)[C@@H]1CCC(C)=C[C@H]1c1c(O)cc(CCCCC)c(C(=O)O)c1O [CANNABIDIOLIC ACID] | 119 µM |  | inhibition at 75 µM (SARS-CoV-2 [9]): > 90%; Stability [10]: Unstable; Activity (SARS-CoV-2 [11]): Active; Activity (SARS-CoV-2 [12]): Active; IC50 (SARS-CoV-2 [8]): 42.7 µM |
| C=C(C)[C@@H]1CCC(C)=C[C@H]1c1c(O)cc(CCCCC)cc1O [CANNABIDIOL] | 28.9 µM | inactive |  |
| C=C(C)[C@@H]1CCC(C)=C[C@H]1c1c(O)cc(CCC)cc1O [CANNABIDIVARIN] | 26 µM | inactive |  |
| CCCCCc1cc(O)c(C/C=C(\C)CCC=C(C)C)c(O)c1C(=O)O [CANNABIGEROLIC ACID] | 43.9 µM | inactive |  |
| CCCCCc1cc(O)c(C/C=C(\C)CCC=C(C)C)c(O)c1 [CANNABIGEROL] | 58 µM | inactive |  |
